The source made the active and inactive calls.
Columns and labels:
[1] = tested on: Human alphaherpesvirus 2; experiment: Antiviral activity at <=320 uM determined in a culture of Herpes simplex virus type 2; IA = inactive; type: functional, organism-based
[2] = tested on: WIL2; experiment: Antitumor activity at <=100 uM determined in a 3-5 days culture of WI-L2 (human B-ltmphoblast); NA = no activity was shown; type: functional, cell-based
Procedure, shortened: (§1)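 Wells seeded at (5–10) × 10³ cells with compound at 0.1–100 μM, triplicate wells, 37 °C. L1210 and WI-L2 ran 3 days, CCRF-CEM 4 days, Lovo/L 5 days. MTT was then added for 2 h and formazan dissolved in 2-propanol/0.04 M HCl before absorbance reading. ID50 is the concentration giving 50% of control growth.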

[3] = tested on: unidentified adenovirus; experiment: Antiviral activity at <=320 uM determined in a culture of Adenovirus type 2; IA = inactive; type: functional, organism-based
[4] = tested on: L1210; experiment: Antitumor activity at <=100 uM determined in a 3-5 days culture of L1210 murine leukemia; NA = no activity was shown; type: functional, cell-based; details: Mus musculus; procedure, shortened: as §1
[5] = tested on: Enterovirus; experiment: Antiviral activity at <=320 uM determined in a culture of Rhinovirus type 1-A; IA = inactive; type: functional, organism-based
[6] = tested on: LoVo; experiment: Antitumor activity at <=100 uM determined in a 3-5 days culture of LOVO/L (human colon carcinoma); NA = no activity was shown; type: functional, cell-based; procedure, shortened: as §1
[7] = tested on: CCRF-CEM; experiment: Antitumor activity at <=100 uM determined in a 3-5 days culture of CCRF-CEM(human T cell leukemia); NA = no activity was shown; type: functional, cell-based; procedure, shortened: as §1
[8] = tested on: Influenza A virus; experiment: Antiviral activity at <=320 uM determined in a culture of Influenza A; IA = inactive; type: functional, organism-based; details: unidentified influenza virus
[9] = tested on: Visna-maedi virus; experiment: Antiviral activity at <=320 uM determined in a culture of Visna virus; IA = inactive; type: functional, organism-based
[10] = tested on: WIL2; experiment: Antitumor activity at <=100 uM determined in a 3-5 days culture of WI-L2 […]; NA = no activity was shown; type: functional, cell-based; procedure, shortened: as §1
[11] = tested on: Human respirovirus 3; experiment: Antiviral activity at 10-30 uM determined in a culture of Parainfluenza virus type 3; IA = inactive; type: functional, organism-based
[12] = tested on: Enterovirus; experiment: Antiviral activity at 100 uM determined in a culture of Rhinovirus type 1-A; IA = inactive; type: functional, organism-based
[13] = tested on: Visna-maedi virus; experiment: Antiviral activity at 1-3 uM determined in a culture of Visna virus; IA = inactive; type: functional, organism-based
[14] = tested on: Human alphaherpesvirus 2; experiment: Antiviral activity at 1-3 uM determined in a culture of Herpes simplex virus type 2; IA = inactive; type: functional, organism-based
[15] = tested on: Influenza A virus; experiment: Antiviral activity at 10-30 uM determined in a culture of Influenza A; IA = inactive; type: functional, organism-based; details: unidentified influenza virus
[16] = tested on: unidentified adenovirus; experiment: Antiviral activity at 100 uM determined in a culture of Adenovirus type 2; IA = inactive; type: functional, organism-based
[17] = Percent of phosphorylated forms of compound at 4 hr after phosphorylation by nucleoside monophosphate kinase; details: Bos taurus

Nc1nc(O)c2ncn(C3O[C@H](CP(=O)(O)O)[C@@H](O)[C@H]3O)c2n1 (stereo partly drawn)
inactive: Activity [1] | Activity [2] | Activity [3] | Activity [4] | Activity [5] | Activity [6] | Activity [7] | Activity [8] | Activity [9]

O=P(O)(O)C[C@H]1OC(n2cnc3c(O)ncnc32)[C@H](O)[C@@H]1O (stereo partly drawn)
inactive: Activity [1] | Activity [10] | Activity [3] | Activity [4] | Activity [5] | Activity [6] | Activity [7] | Activity [8] | Activity [9]

NC(=O)c1ncn([C@@H]2O[C@H](CO)[C@@H](O)[C@H]2O)n1
inactive: Activity [11] | Activity [12] | Activity [13] | Activity [14] | Activity [15] | Activity [16]

Nc1ccn(C2O[C@H](CP(=O)(O)O)[C@@H](O)[C@H]2O)c(=O)n1 (stereo partly drawn)
inactive: Activity [1] | Activity [2] | Activity [3] | Activity [4] | Activity [5] | Activity [6] | Activity [7] | Activity [8] | Activity [9]
87%: % nucleotide present [17]

O=c1ccn(C2O[C@H](CP(=O)(O)O)[C@@H](O)[C@H]2O)c(=O)[nH]1 (stereo partly drawn)
inactive: Activity [1] | Activity [2] | Activity [3] | Activity [4] | Activity [5] | Activity [6] | Activity [7] | Activity [8] | Activity [9]

Source: ChEMBL document CHEMBL1124600, “Synthesis and biological properties of purine and pyrimidine 5'-deoxy-5'-(dihydroxyphosphinyl)-beta-D-ribofuranosyl analogues of AMP, GMP, IMP, and CMP” (J Med Chem, 1989)
